# Bioassay records deposited in PubChem by several laboratories.
# PTEN del growth: PTEN-deleted cell growth suppression; HCT116 PTEN-null viability, CellTiter-Glo, 60 h; hits give low values; viability, % at 10 µM; 140,000 tested, 1.2% active;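 active = viability at or below a set limit, 4 SD under the median of all tested compounds, cut at about 3.7% in these data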;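 also: PTEN knockout HCT116 line with beta catenin targeted HCT116 as companion control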
# Autophagy HCS: alters autophagy in cells. calls only at 10 µM (by protocol). MEF GFP-LC3 puncta imaging; test concentration mostly 10 µM. 190,000 tested, 0.98% active;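 active = percentage of spot-positive cells more than 3 SD above its plate mean, without a fluorescence outlier flag or 80% toxicity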;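 also: spot-positive cell cutoff set from DMSO-treated cells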
# bCat KO growth: beta-catenin-lacking colon tumor cell growth suppression. HCT116 beta-catenin knockout viability, CellTiter-Glo, 60 h; hits give low values. viability, % at 10 µM. 140,000 tested, 1.5% active. AID 818;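 active = viability at or under a set limit, the compound median less 4 SD, cut at about 6% in these data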;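 also: 0% = Hyamine 1622 control at 20 µM and 100% = untreated cell control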
# Dynein cargo inh: blocks dynein driven cargo transport along microtubules | AID 1381 | z-score, hits read low | 3617.4 mouse cells, GR-EGFP nuclear translocation imaging; test concentration mostly 20 µM; stimulated with dexamethasone, 1 µM; hits give low values | 220,000 tested, 0.47% active;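 active = plate z-score of nuclear minus cytoplasmic receptor signal below a set negative limit, without overly bright fluorescence or cell loss, cut at about -3.5 in these data, passing the limit was not always enough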;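 also: z-score of nuclear minus cytoplasmic ring GR-EGFP intensity difference per well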
#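 Also added – dexamethasone, 1.0 µM final · Buffer or medium – tet-free, stripped-serum medium · Schedule – induction 48 h, compound 1 h, agonist 30 min · Detection – formaldehyde fixation, Hoechst nuclear stain, 10x automated fluorescence imaging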
# Lmaj promast: inhibitors of Leishmania major promastigote growth | Leishmania major promastigotes, resazurin fluorescence viability | inhibition, % at 10 µM | 200,000 tested, 9% active | AID 1063; in the data active = inhibition above about 50%;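 also: promastigotes grown with compound for 44 hours at 28 °C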
# An asterisk follows results filed as active; i = inactive; · = no result given; + = active, no number. Hits are enriched below; roughly 9.2% of the tested compounds scored in any of these assays.
SMILES,PTEN del growth,Autophagy HCS,bCat KO growth,Dynein cargo inh,Lmaj promast
Nc1ccc(Oc2ccc3nc(-c4ccccc4)c(-c4ccccc4)nc3c2)cc1,45.9,i,54.4,0.0133,66.1*
CC1=C(C(=O)OCC2CCCO2)C(c2ccccc2)C2=C(CC(C)(C)CC2=O)N1 (stereo not drawn),·,i,·,-0.399,7.2
COc1cc(NC2=Nc3cccc4cccc2c34)cc(OC)c1OC,70.5,i,70.3,-0.571,56.3*
C=C(C)COc1ccc2c(CC)cc(=O)oc2c1C,92.3,i,86.6,0.293,61.7*
COc1ccccc1C(=O)Nc1ccc(N2CCCCC2)cc1,87.3,i,84.0,1,1.3
CCCCn1c(NCc2ccc3c(c2)OCO3)nc2ccccc21,62.5,i,60.6,-0.26,38.0
Cc1nnc(NC(=O)c2csc3c2CCC(C)C3)s1 (stereo not drawn),·,i,·,0.638,3.5
O=C(/C=C/c1cccc([N+](=O)[O-])c1)OC1CCCCC1=O (stereo not drawn),·,i,·,-1.58,-5.7
S=C(NCCC1=CCCCC1)Nc1ccc(Cl)cc1,93.7,i,96.2,-0.778,2.8
CCCn1c(SCC(=O)Nc2cccc(S(=O)(=O)N3CCCC3)c2)n[nH]c1=O,·,i,·,0.852,4.9
O=C(NCCC1=CCCCC1)C(=O)NCC1OCCCN1S(=O)(=O)c1ccc(F)cc1 (stereo not drawn),·,i,·,-0.766,95.6*
O=C1/C(=C/c2ccncc2)Oc2cc(OS(=O)(=O)c3ccccc3)ccc21,·,·,·,-0.141,·
CCOC(=O)C(NC(C)=O)C(OC(C)=O)c1cccc([N+](=O)[O-])c1 (stereo not drawn),103.6,i,105.2,0.0179,-5.2
CC(=O)c1ccc(N2CCN(C(=O)Nc3ccc(F)cc3)CC2)cc1,·,i,·,-0.501,29.1
Cc1ccc(NC(=S)NC2CCN(Cc3ccccc3)CC2)cc1,83.2,i,73.3,-0.77,99.6*
OC1(c2cccc(F)c2)CCN(Cc2ccncc2)CC1,94.3,i,90.8,0.297,93.6*
COc1cc([C@H]2[C@@H]3CCCC[C@]3(O)CCN2CC(=O)Nc2ccc(C)cc2C)ccc1O,81.1,i,84.3,0.00378,65.4*
CC(NC(=O)COC(=O)Cc1ccccc1[N+](=O)[O-])c1ccccc1 (stereo not drawn),101.8,i,98.4,2.13,60.2*
COc1cccc(OC)c1OCCCOc1ccc(C)cc1Br,82.5,i,86.8,-0.166,37.2
CC(C)(C)NC(=S)Nc1ccc(Nc2ccccc2)cc1,17.7,i,13.6,0.246,61.4*
CCOCCCNc1nc(=S)[nH]c2cc(OC)c(OC)cc12,78.3,i,82.4,-0.00543,66.9*
Cc1cc(N2CCCCC2)n2nc(C)c(-c3ccccc3)c2n1,66.7,i,72.1,-0.416,7.9
Cc1ccc(S(=O)(=O)N2CCOCC2)cc1C(=O)NC(=S)N1CC(C)OC(C)C1 (stereo not drawn),·,·,·,1.52,·
Cc1ccc(C)c(NC(=O)c2ccccc2NC(=O)C2CCCO2)c1 (stereo not drawn),·,i,·,-1.67,13.1
COc1nc(NCCO)nc(Nc2ccc([N+](=O)[O-])cc2)n1,90.1,i,79.0,0.118,3.8
SMILES,PTEN del growth,Autophagy HCS,bCat KO growth,Dynein cargo inh,Lmaj promast
CCn1c(SCC(=O)Nc2cc(C)on2)nnc1-c1ccc(S(=O)(=O)N2CCCC2)cc1,97.2,i,74.9,-0.33,69.1*
COc1ccc(C2C3=C(CCCC3=O)Nc3ccc4ncccc4c32)cc1OC (stereo not drawn),·,i,·,-0.112,74.8*
O=C(O)CSc1cc(NS(=O)(=O)c2cccc([N+](=O)[O-])c2)c2ccccc2c1O,·,·,·,-0.412,·
CC(=O)N(c1cccc(Br)c1)C1C=CS(=O)(=O)C1 (stereo not drawn),108.2,i,98.5,-0.543,-0.7
CC(=O)c1ccc(OCC(O)CN2CCN(Cc3ccccc3)CC2)cc1 (stereo not drawn),98.4,i,94.3,-0.358,93.7*
Cc1ccc(C(=O)NC(=S)Nc2ccc(S(=O)(=O)N(C)c3ccccc3)cc2)cc1,97.1,i,82.9,-0.0939,-1.8
CC(=O)Nc1c(O)nc(SCC(=O)Nc2nnc(CC(C)C)s2)[nH]c1=O,98.5,+,94.1,1,-3.5
COc1ccc(N2CCN(C(=O)COc3ncnc4ccccc34)CC2)cc1,·,i,·,0.678,-0.1
COc1ccc(-c2csc(NC(=O)CSc3ccc(Br)cc3)n2)c(OC)c1,81.1,i,76.1,-1.18,26.2
CC1CN(c2ccc(NC(=O)c3ccco3)cc2C(=O)O)CC(C)O1 (stereo not drawn),·,·,·,0.148,·
COc1cc(CNCc2cccnc2)ccc1OCc1ccccc1,·,+,·,0.163,96.0*
COc1ccc2[nH]c(=O)c(CN(Cc3cccs3)C(=S)Nc3ccccc3)cc2c1,54.7,i,71.7,0.343,98.0*
COc1ccc(-c2nc(-n3c(C)c(C(C)=O)c(C(C)=O)c3C)sc2C)cc1OC,84.5,i,90.1,-0.602,66.2*
